According to ChEMBL document CHEMBL2375286, “Design and synthesis of a series of α-benzyl phenylpropanoic acid-type peroxisome proliferator-activated receptor (PPAR) gamma partial agonists with improved aqueous solubility” (Bioorg Med Chem, 2013):
Converted amounts (≈) assume the structure as drawn. The source made the active and inactive calls. The rule behind the calls is not given here.

What was measured:
[1] = Thermodynamic solubility of the compound in phosphate buffer at pH 7.2 to 7.4 after 48 hrs by UV-HPLC analysis; format: physicochemical; conditions: read-out: Therm_solubility
Outline: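 About 1 mg of compound ground and suspended in 1.0 mL phosphate buffer (pH 7.2–7.4), then shaken 48 h at 25 °C. Suspension filtered (0.45 μm), filtrate diluted in CH3CN and analysed by HPLC with UV detection at 254 nm. Concentration taken from a calibration curve and corrected for dilution.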

[2] = target: T1, Peroxisome proliferator-activated receptor gamma (Homo sapiens) (UniProt P37231); experiment: Agonist activity at human PPAR-gamma1 LBD (176 to 477) transfected in african green monkey CV1 cells after 40 hrs by beta galactosidase-based luciferase reporter gene assay relative to rosiglitazone; format: cell-based; conditions: CV-1
T1 sequence (whole entry): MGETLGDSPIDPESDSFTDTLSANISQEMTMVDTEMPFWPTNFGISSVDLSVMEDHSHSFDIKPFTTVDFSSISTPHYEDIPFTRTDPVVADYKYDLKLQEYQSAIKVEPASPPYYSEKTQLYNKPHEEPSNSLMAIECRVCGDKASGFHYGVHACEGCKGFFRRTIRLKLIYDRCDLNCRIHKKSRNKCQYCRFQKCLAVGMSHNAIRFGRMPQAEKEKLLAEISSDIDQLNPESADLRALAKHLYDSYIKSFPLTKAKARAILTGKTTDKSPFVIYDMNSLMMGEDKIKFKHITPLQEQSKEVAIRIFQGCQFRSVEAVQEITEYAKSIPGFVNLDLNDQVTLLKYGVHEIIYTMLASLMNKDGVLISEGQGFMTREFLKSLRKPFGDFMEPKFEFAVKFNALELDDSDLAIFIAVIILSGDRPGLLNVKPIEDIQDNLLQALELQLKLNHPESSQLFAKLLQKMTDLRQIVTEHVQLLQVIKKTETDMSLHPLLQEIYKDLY
Outline: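 GAL4-PPAR chimera transactivation in CV-1 cells (0.5×10^5/well, 24 h), lipofected 5 h with 30 ng receptor plasmid, 250 ng MH100x4-tk-luc reporter, 350 ng pCMX-βGAL normalisation plasmid, 120 ng pGEM4 carrier. Compounds for 40 h. Luciferase and βGAL read from lysates. Activity scaled between 0.1% DMSO (minimum) and 10^-5 M rosiglitazone maleate (maximum). EC50 = concentration giving 50% maximal reporter activity.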

[3] = target: T2, Peroxisome proliferator-activated receptor gamma (Homo sapiens, UniProt P37231); experiment: Agonist activity at human PPAR-gamma1 LBD (176 to 477) transfected in african green monkey CV1 cells after 40 hrs by beta galactosidase-based luciferase reporter gene assay; format: cell-based, CV-1
T2 sequence (P37231 whole entry): T1 sequence (whole entry)
Outline: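 CV-1 cells seeded at 0.5×10^5 per well, cultured 24 h, then lipofected for 5 h. Transfection mix: 30 ng GAL4-PPAR chimeric receptor plasmid, 250 ng MH100x4-tk-luc reporter, 350 ng pCMX-βGAL for normalization, 120 ng pGEM4 carrier. Compounds added for 40 h, then luciferase and βGAL read in lysates. Activity scaled between 0.1% DMSO (minimum) and 10^-5 M rosiglitazone maleate (maximum). EC50 is the concentration giving 50% of maximal reporter activity.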

OCUM-2MD3 [4] = experiment: Induction of apoptosis in human OCUM-2MD3 cells after 72 hrs by Hoechst 33342/propidium iodide staining-based fluorescence microscopy; format: functional, cell-based
Outline: (§1)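 OCUM-2MD3 cells grown in DMEM/F12 (1:1); OUMS-24 normal fibroblasts grown in DMEM; both media with 10% FBS, 100 μg/mL kanamycin and 0.5 μg/mL Fungizone. Cells plated, incubated 24 h, then treated with compound at 1–100 μM for 72 h. Stained with 1 μg/mL Hoechst 33342 plus 5 μg/mL propidium iodide for 20 min in the dark and examined by fluorescence microscopy. Cells with fragmented or shrunken nuclei counted as apoptotic; result given as % increase over DMSO control.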

[5] = Induction of apoptosis in human OUMS-24 cells at 100 uM after 72 hrs by Hoechst 33342/propidium iodide staining-based fluorescence microscopy; format: cell-based; conditions: oums-24, 72 h; outline: as §1
OCUM-2MD3 [6] = experiment: Induction of apoptosis in human OCUM-2MD3 cells at 10 to 100 uM after 72 hrs by Hoechst 33342/propidium iodide staining-based fluorescence microscopy; format: functional, cell-based; outline: as §1
[7] = Induction of apoptosis in human OUMS-24 cells after 72 hrs by Hoechst 33342/propidium iodide staining-based fluorescence microscopy; format: cell-based; conditions: oums-24, 72 h; outline: as §1
[8] = target: T3, Peroxisome proliferator-activated receptor gamma (Mus musculus) (UniProt P37238); experiment: Agonist activity at PPAR-gamma in mouse 3T3-L1 cells assessed as adipocyte differentiation at 1 to 1000 nM after 6 days by Oil Red O staining; format: cell-based
T3 sequence (whole entry): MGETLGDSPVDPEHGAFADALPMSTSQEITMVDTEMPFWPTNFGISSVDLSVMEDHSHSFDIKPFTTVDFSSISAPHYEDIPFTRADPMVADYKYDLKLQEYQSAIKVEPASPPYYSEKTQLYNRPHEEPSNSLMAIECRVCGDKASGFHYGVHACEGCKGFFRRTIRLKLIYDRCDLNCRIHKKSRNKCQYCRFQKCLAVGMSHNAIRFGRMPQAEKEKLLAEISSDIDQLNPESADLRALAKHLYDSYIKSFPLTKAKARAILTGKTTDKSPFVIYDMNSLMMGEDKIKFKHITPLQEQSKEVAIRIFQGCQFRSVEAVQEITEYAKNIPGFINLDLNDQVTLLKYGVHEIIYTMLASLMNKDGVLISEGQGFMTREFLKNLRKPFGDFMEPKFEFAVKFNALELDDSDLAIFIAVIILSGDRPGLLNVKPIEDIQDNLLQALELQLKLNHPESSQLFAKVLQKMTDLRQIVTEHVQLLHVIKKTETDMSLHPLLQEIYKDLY
Outline: (§2)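 3T3-L1 cells grown in DMEM with 10% FBS. At confluence, differentiation started with 1 μM dexamethasone, 0.5 mM IBMX and 5 μg/mL insulin for 2 days. Ligands then added at 1–1000 nM. After 6 days cells stained with Oil Red O and adipogenesis read as absorbance at OD550. Error bars are SD.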

[9] = target: T3, Peroxisome proliferator-activated receptor gamma (Mus musculus); experiment: Agonist activity at PPAR-gamma in mouse 3T3-L1 cells assessed as induction of triglyceride accumulation at 1 to 1000 nM after 6 days by Oil Red O staining; format: cell-based; outline: as §2
[10] = target: T3, Peroxisome proliferator-activated receptor gamma (Mus musculus); experiment: Partial agonist activity at PPAR-gamma in mouse 3T3-L1 cells assessed as adipocyte differentiation at […] after 6 days by Oil Red O staining; format: cell-based; outline: as §2
[11] = target: T3, Peroxisome proliferator-activated receptor gamma (Mus musculus); experiment: Agonist activity at PPAR-gamma in mouse 3T3-L1 cells assessed as adipocyte differentiation after 6 days by Oil Red O staining; format: cell-based; outline: as §2

Compound: CCCOc1ccc(C[C@@H](Cc2ccccc2)C(=O)O)cc1CNC(=O)c1ccc(-c2ccccc2)cc1
- solubility thermodynamic at 48 h [1]: < 1 µg/mL
- Efficacy [2]: 95.7%
- EC50 [3]: 85.9 nM

Compound: CCCOc1ccc(C[C@@H](Cc2ccccc2)C(=O)O)cc1CNC(=O)c1ccc(-c2ccc(F)cc2)cc1
- solubility thermodynamic at 48 h [1]: < 1 µg/mL
- Efficacy [2]: 104%
- EC50 [3]: 103 nM

Compound: CCCOc1ccc(C[C@@H](Cc2ccccc2)C(=O)O)cc1CNC(=O)c1ccc(-c2cncnc2)cc1
- solubility thermodynamic at 48 h [1]: 190 µg/mL (≈ 373 µM)
- Efficacy [2]: 82.7%
- EC50 [3]: 3100 nM

Compound: CCCOc1ccc(C[C@@H](Cc2ccccc2)C(=O)O)cc1CNC(=O)c1ccc(-c2cccc(F)c2)cc1
- solubility thermodynamic at 48 h [1]: < 1 µg/mL
- Efficacy [2]: 99.7%
- EC50 [3]: 28.7 nM

Compound: CCCOc1ccc(C[C@H](Cc2ccccc2)C(=O)O)cc1CNC(=O)c1ccc(C23CC4CC(CC(C4)C2)C3)cc1
- Activity (OCUM-2MD3 [4]): Dose-dependent effect
- Activity [5]: Toxic
- solubility thermodynamic at 48 h [1]: < 1 µg/mL
- Activity (OCUM-2MD3 [6]): Active

Compound: CCCOc1ccc(C[C@@H](Cc2ccccc2)C(=O)O)cc1CNC(=O)c1ccc(-c2ccccc2C)cc1
- solubility thermodynamic at 48 h [1]: < 1 µg/mL
- Efficacy [2]: 72.7%
- EC50 [3]: 73.8 nM

Compound: CCc1ccc(CCOc2ccc(CC3SC(=O)NC3=O)cc2)nc1 (centres undefined) [PIOGLITAZONE]
- Activity (OCUM-2MD3 [4]): Dose-dependent effect
- Activity [7]: Non-toxic

Compound: CCCOc1ccc(C[C@@H](Cc2ccccc2)C(=O)O)cc1CNC(=O)c1ccc(-c2cnccn2)cc1
- solubility thermodynamic at 48 h [1]: 32.2 µg/mL (≈ 63.2 µM)
- Efficacy [2]: 58.2%
- EC50 [3]: 714 nM

Compound: CCCOc1ccc(C[C@@H](Cc2ccccc2)C(=O)O)cc1CNC(=O)c1ccc(-c2ccccc2F)cc1
- solubility thermodynamic at 48 h [1]: < 1 µg/mL
- Efficacy [2]: 95%
- EC50 [3]: 49.5 nM

Compound: CCCOc1ccc(C[C@@H](Cc2ccccc2)C(=O)O)cc1CNC(=O)c1ccc(-c2ccncc2)cc1
- solubility thermodynamic at 48 h [1]: 34.1 µg/mL (≈ 67 µM)
- Efficacy [2]: 108%
- EC50 [3]: 1690 nM

Compound: CCCOc1ccc(C[C@@H](Cc2ccccc2)C(=O)O)cc1CNC(=O)c1ccc(-c2ncccn2)cc1
- Activity (OCUM-2MD3 [4]): Dose-dependent effect
- Activity [8]: Active
- solubility thermodynamic at 48 h [1]: 301 µg/mL (≈ 591 µM)
- Activity [9]: Active
- Efficacy [2]: 65%
- Activity [10]: Active
- EC50 [3]: 34.6 nM

Compound: CCCOc1ccc(C[C@@H](Cc2ccccc2)C(=O)O)cc1CNC(=O)c1ccc(-c2ccccn2)cc1
- solubility thermodynamic at 48 h [1]: 17 µg/mL (≈ 33.4 µM)
- Efficacy [2]: 113%
- EC50 [3]: 186 nM

Compound: CCCOc1ccc(C[C@@H](Cc2ccccc2)C(=O)O)cc1CNC(=O)c1ccc(-c2cccs2)cc1
- solubility thermodynamic at 48 h [1]: < 1 µg/mL
- Efficacy [2]: 76%
- EC50 [3]: 65.2 nM

Compound: CCCOc1ccc(C[C@@H](Cc2ccccc2)C(=O)O)cc1CNC(=O)c1ccc(-c2cccnc2)cc1
- solubility thermodynamic at 48 h [1]: 69.5 µg/mL (≈ 137 µM)
- Efficacy [2]: 100%
- EC50 [3]: 844 nM

Compound: CCCOc1ccc(C[C@H](CC)C(=O)O)cc1CNC(=O)c1ccc(C23CC4CC(CC(C4)C2)C3)cc1
- Activity [8]: Active
- Activity [9]: Active
- Activity [11]: Dose-dependent effect
